The values that follow come from ChEMBL document CHEMBL1921792, “Synthesis and anticonvulsant activity of trans- and cis-2-(2,6-dimethylphenoxy)-N-(2- or 4-hydroxycyclohexyl)acetamides and their amine analogs” (Bioorg Med Chem, 2011).

The subject of data set [1] is Mus musculus. Put plainly: Neurotoxicity in mouse assessed as inability to maintain equilibrium on rotarod at 100 mg/kg, ip after 0.5 hrs by rotarod test. Further details: dose 100 mg/kg, route intraperitoneal. The conditions noted are these: in vivo. The data set is classed as toxicity, organism-based. In short, it runs like this: (§1)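 Drug given ip to mice as a suspension in 0.5% methylcellulose. At the stated time after dosing, each mouse was placed on a 1 inch knurled rod turning at 6 rpm. Neurotoxicity = inability to stay balanced at least 1 min in each of three trials. Scored as animals toxic/animals tested in small groups.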
On the technique in general: In the rotarod test animals must keep their balance on a rotating rod.

Data set [2] has as its system Mus musculus. The data set can be described thus: Neurotoxicity in mouse assessed as inability to maintain equilibrium on rotarod at 300 mg/kg, ip after 0.5 hrs by rotarod test. The data set is classed as toxicity, organism-based. The arrangement: dose 300 mg/kg, route intraperitoneal. The conditions noted are these: in vivo. In short, it runs like this: as §1
In data set [3] the test system is Mus musculus. The data set can be described thus: Neurotoxicity in ip dosed mouse assessed as inability to maintain equilibrium on rotarod by rotarod test. The following applies: in vivo. The data set is classed as toxicity, organism-based. In short, it runs like this: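 Mice dosed ip with a suspension in 0.5% methylcellulose, then placed on a 1 inch knurled plastic rod rotating at 6 rpm. Toxicity = failure to keep equilibrium for at least 1 min in each of three trials.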

Data set [4] deals with Mus musculus. The data set can be described thus: Anticonvulsant activity in ip dosed mouse assessed as protection against maximal electric shock-induced seizures. The data set is classed as functional.
For data set [5], the species on record is Mus musculus. The data set can be described thus: Protective index, ratio of TD50 for neurotoxicity in mouse to ED50 for inhibition of maximal electroshock-induced seizures in mouse. The format is functional. Background: In the maximal electroshock model the usual endpoint is tonic extension of the hind limbs.
Data set [6] relates to Mus musculus. The data set can be described thus: Neurotoxicity in mouse assessed as inability to maintain equilibrium on rotarod at 300 mg/kg, ip after 0.25 hrs using rotarod test. The format is toxicity, organism-based. The conditions noted are these: in vivo. Further details: dose 300 mg/kg, route intraperitoneal. In short, it runs like this:
as §1

Data set [7] concerns Mus musculus. Put plainly: Neurotoxicity in mouse assessed as inability to maintain equilibrium on rotarod at 300 mg/kg, ip after 0.5 hrs using rotarod test. Further details: dose 300 mg/kg, route intraperitoneal. The data set is classed as toxicity, organism-based. The conditions noted are these: in vivo. In short, it runs like this: as §1
Data set [8] deals with Mus musculus. Put plainly: Neurotoxicity in mouse assessed as inability to maintain equilibrium on rotarod at 300 mg/kg, ip after 2 hrs using rotarod test. Further details: dose 300 mg/kg, route intraperitoneal. The conditions noted are these: in vivo. The format is toxicity, organism-based. In short, it runs like this:
as §1

The subject of data set [9] is Mus musculus. Put plainly: Neurotoxicity in mouse assessed as inability to maintain equilibrium on rotarod at 300 mg/kg, ip after 4 hrs using rotarod test. The data set is classed as toxicity, organism-based. Further details: dose 300 mg/kg, route intraperitoneal. The conditions noted are these: in vivo. In short, it runs like this:
as §1

As usually defined, the TD50 is the 50% point of the dose-response relation for the toxic effect studied. Usually ED50 stands for the dose at which the effect has come halfway, by size or by number of responders. Take `Cc1cccc(C)c1OCC(=O)NC1CCCCC1O.Cl` (racemic; 4): the Activity result in data set [1] is given as “Non-toxic”; in data set [2] it was “Non-toxic”; in data set [6], “Toxic”; in [7], “Toxic”; in [8], “Non-toxic”; in data set [9], “Non-toxic”. For the same compound, the TD50 in data set [3] is 117.73 mg/kg. Further, in [4], the ED50 stood at 78.83 mg/kg. Moreover, in data set [5], the “Ratio TD50/ED50” value amounted to 1.493.
